According to PMC3777270 (Biomaterials, 2010):

Tested on: S. aureus strain MZ100
Assay: In vitro S. aureus biofilm formation on coated Ti slides
Assay type: cell-based, Staphylococcus aureus
Conditions: 5 h exposure to S. aureus, 0.1% crystal violet; for macroscopic appearance of crystal violet stained wells: digital photographs; for cell attachment in phase-contrast micrographs: 630×
Outline: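 Wells were formed on 20 nm Ti-coated glass slides with adhesive silicone isolators. PEGylated mono-, di- or tetravalent Ti-binding peptide coatings (500 μL) were applied in triplicate, held 2 h at RT and washed twice with PBS; uncoated Ti was included. Overnight TSB culture was diluted to ~5 × 10^7 CFU/mL in TSB + 0.2% glucose, then 5 h at 37 °C in a humidified chamber.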

(SKHKGGKHKGGKHKG)2K)2KSSGK(Biotin) –GGC–PEG [TBP4–PEG]
macroscopic appearance of crystal violet stained wells: remained largely clear with small, disperse patches of staining | cell attachment in phase-contrast micrographs: significantly fewer adhered bacteria

(SKHKGGKHKGGKHKG)2KSSGK(Biotin) –GGC–PEG [TBP2–PEG]
macroscopic appearance of crystal violet stained wells: thick, dense biofilm | cell attachment in phase-contrast micrographs: slight decrease in cell density

SKHKGGKHKGGKHKGSSGK(Biotin) –GGC–PEG [TBP1–PEG]
macroscopic appearance of crystal violet stained wells: thick, dense biofilm | cell attachment in phase-contrast micrographs: substantial cell attachment
